The values that follow come from ChEMBL document CHEMBL1139103, “Identification of novel glycine sulfonamide antagonists for the EP1 receptor” (Bioorg Med Chem Lett, 2007).

Assay [1] addresses T1, Prostaglandin E2 receptor EP1 subtype (Homo sapiens, UniProt P34995).
T1 sequence (P34995 whole entry): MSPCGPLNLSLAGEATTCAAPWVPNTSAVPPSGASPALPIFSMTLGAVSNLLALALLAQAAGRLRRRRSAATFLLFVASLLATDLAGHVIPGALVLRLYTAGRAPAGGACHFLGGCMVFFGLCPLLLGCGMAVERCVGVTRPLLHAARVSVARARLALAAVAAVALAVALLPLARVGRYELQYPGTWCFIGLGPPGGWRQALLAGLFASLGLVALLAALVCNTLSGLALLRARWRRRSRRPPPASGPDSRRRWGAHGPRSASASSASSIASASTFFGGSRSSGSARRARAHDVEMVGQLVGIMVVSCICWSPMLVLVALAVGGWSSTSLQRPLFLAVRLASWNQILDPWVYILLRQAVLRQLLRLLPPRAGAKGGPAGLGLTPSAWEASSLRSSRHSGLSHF
The experiment in a line: Antagonist activity at human EP1 expressed in CHOK1 cells receptor assessed as inhibition of intracellular calcium mobilization by FLIPR assay. Format: functional, cell-based, CHO-K1. The procedure, abridged:
(§1)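 Stable EP1- or EP3-transfected CHO-K1 whole cells loaded with calcium-sensitive dye Fluo-3; inhibition of PGE2-evoked intracellular Ca2+ mobilisation read on a fluorimetric imaging plate reader (FLIPR). IC50s converted to pKi. Means of at least two experiments unless specified.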
(In general: A change in cytosolic calcium serves as a functional read-out for many receptors and channels.)

Assay [2] addresses T1, Prostaglandin E2 receptor EP1 subtype. Description: Antagonist activity at human EP1 receptor expressed in CHO cells receptor by […] reporter gene assay. As to conditions: read-out: pA2 (converted). The class given is functional, cell-based. The procedure, abridged: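 CHO cells stably co-transfected with NFAT reporter gene and human EP1 (pCIN3) were quiesced 24 h before assay. PGE2 concentration-response curves run without antagonist and with five antagonist concentrations, 4 h incubation, luciferase readout. Dose ratios from PGE2 EC50s; log(dose ratio − 1) vs log[antagonist] fitted by linear regression to give pA2 and slope.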

In assay [3] the target is T2, Prostaglandin E2 receptor EP3 subtype (Homo sapiens, UniProt P43115).
T2 sequence (P43115 whole entry): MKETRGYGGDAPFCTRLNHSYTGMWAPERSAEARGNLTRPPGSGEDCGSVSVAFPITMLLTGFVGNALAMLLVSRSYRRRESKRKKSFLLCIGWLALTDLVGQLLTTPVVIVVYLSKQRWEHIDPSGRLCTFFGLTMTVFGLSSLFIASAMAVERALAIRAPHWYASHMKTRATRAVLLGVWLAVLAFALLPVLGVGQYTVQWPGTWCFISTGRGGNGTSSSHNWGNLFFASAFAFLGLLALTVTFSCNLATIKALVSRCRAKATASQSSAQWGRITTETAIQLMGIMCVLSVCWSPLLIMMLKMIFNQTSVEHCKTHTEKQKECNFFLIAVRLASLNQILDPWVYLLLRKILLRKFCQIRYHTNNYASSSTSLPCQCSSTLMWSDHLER
Description: Antagonist activity at human EP3 expressed in CHOK1 cells receptor assessed as inhibition intracellular calcium mobilization by FLIPR assay. Format: functional, cell-based, CHO-K1. In outline: as §1

The species named for another assay is Homo sapiens. The experiment in a line: Selectivity for EP1 receptor over EP3 receptor.
The next assay addresses T3, Thromboxane A2 receptor (Homo sapiens, UniProt P21731).
T3 sequence (P21731 whole entry): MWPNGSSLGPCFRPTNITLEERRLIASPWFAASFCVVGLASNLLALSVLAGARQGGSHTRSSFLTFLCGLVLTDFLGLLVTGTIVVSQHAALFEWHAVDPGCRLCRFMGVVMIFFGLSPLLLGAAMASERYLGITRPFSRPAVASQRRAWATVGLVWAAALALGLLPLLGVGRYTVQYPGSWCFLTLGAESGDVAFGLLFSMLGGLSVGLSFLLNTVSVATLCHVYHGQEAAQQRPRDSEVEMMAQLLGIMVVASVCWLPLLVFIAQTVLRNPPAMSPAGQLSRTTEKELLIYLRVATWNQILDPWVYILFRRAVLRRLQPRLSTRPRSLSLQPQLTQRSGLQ
The experiment in a line: Inhibition of TP receptor.

Assay [4] concerns the target Prostaglandin F2-alpha receptor (Homo sapiens, UniProt P43088). The experiment in a line: Inhibition of FP receptor.
In the next assay the target is T4, Cytochrome P450 1A2 (Homo sapiens, UniProt P05177).
T4 sequence (P05177 whole entry): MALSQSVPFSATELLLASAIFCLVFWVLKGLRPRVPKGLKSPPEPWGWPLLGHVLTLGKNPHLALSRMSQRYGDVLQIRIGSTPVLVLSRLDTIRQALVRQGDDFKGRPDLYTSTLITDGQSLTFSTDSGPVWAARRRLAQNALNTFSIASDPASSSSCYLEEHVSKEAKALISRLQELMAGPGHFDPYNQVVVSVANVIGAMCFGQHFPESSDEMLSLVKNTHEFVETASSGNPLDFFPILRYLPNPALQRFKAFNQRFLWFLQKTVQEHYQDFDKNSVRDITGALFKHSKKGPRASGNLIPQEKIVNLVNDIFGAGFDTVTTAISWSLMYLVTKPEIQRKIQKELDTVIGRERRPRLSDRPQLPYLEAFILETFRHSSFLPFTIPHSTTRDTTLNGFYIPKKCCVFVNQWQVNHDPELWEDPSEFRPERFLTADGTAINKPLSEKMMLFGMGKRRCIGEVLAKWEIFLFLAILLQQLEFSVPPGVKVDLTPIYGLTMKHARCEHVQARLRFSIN
The experiment in a line: Inhibition of CYP1A2. The class given is ADME.

The next assay has as its target Cytochrome P450 2C9 (Homo sapiens, UniProt P11712). The experiment in a line: Inhibition of CYP2C9. Format: ADME.
In another assay the target is Cytochrome P450 2C19 (Homo sapiens, UniProt P33261). The experiment in a line: Inhibition of CYP2C19. The class given is ADME.
Another assay deals with Cytochrome P450 2D6 (Homo sapiens, UniProt P10635). Description: Inhibition of CYP2D6. The class given is ADME.
Another assay has as its target Cytochrome P450 3A4 (Homo sapiens, UniProt P08684). Description: Inhibition of CYP3A4. Format: ADME.
Assay [5] has as its target T1, Prostaglandin E2 receptor EP1 subtype. The experiment in a line: Displacement of [3H]PGE2 from EP1 expressed in CHO cells. The class given is cell-based. The procedure, abridged:
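Membranes from stable EP1-transfected CHO-K1 cells incubated with compound and [3H]-PGE2 (3 nM final) for 30 min at 30 °C. Bound radioactivity counted by liquid scintillation. Means of at least four experiments.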

Sequence of Cytochrome P450 2C9 (P11712 whole entry): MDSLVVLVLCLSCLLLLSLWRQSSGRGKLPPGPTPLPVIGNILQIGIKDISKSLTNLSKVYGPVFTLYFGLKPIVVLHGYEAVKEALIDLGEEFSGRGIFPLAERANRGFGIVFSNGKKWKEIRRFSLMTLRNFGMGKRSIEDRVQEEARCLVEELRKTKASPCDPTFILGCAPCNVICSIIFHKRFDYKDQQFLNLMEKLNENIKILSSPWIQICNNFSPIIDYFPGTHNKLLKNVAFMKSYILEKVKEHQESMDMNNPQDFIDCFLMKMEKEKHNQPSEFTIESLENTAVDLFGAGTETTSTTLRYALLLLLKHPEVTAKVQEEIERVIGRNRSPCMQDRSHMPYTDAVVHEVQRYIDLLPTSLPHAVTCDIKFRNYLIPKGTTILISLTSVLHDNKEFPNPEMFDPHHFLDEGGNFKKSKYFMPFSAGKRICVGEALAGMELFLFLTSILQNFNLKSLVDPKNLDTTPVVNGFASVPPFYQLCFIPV
Sequence of Cytochrome P450 2C19 (P33261 whole entry): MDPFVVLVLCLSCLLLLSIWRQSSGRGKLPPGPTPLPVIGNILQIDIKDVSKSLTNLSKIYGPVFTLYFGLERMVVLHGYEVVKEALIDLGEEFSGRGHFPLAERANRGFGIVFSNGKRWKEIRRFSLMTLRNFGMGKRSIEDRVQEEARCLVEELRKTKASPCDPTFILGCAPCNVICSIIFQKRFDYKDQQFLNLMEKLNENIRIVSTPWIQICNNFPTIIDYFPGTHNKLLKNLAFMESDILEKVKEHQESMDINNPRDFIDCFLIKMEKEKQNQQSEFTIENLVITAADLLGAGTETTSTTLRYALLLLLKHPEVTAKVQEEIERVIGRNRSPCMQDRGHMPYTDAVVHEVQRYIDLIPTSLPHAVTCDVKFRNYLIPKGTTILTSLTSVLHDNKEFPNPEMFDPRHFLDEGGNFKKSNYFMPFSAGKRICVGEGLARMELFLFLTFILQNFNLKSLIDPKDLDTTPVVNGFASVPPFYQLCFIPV
Sequence of Prostaglandin F2-alpha receptor (P43088 whole entry): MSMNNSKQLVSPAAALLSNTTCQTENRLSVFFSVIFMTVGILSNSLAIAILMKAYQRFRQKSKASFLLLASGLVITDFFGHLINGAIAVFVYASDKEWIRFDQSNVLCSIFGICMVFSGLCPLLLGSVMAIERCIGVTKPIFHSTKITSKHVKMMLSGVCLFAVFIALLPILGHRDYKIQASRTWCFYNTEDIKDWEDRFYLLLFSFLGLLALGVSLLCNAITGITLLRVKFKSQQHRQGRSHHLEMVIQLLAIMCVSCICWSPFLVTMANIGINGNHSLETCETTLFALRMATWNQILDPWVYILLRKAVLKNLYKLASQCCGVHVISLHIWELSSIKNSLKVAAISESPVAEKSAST
Sequence of Cytochrome P450 2D6 (P10635 whole entry): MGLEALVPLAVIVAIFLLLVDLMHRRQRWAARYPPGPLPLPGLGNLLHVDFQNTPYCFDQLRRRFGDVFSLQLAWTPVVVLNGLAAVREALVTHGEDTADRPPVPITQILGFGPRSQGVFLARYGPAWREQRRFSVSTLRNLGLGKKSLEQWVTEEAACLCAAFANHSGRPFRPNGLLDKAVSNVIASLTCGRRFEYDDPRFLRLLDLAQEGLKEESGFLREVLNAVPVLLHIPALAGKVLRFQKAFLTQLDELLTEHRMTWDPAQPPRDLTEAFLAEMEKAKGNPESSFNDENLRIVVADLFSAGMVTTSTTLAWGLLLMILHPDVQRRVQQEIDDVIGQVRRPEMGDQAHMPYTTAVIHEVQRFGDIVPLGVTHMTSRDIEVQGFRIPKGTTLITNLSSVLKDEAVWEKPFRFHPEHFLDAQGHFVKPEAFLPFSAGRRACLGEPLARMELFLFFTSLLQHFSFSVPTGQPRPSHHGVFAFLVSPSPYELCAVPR
Sequence of Cytochrome P450 3A4 (P08684 whole entry): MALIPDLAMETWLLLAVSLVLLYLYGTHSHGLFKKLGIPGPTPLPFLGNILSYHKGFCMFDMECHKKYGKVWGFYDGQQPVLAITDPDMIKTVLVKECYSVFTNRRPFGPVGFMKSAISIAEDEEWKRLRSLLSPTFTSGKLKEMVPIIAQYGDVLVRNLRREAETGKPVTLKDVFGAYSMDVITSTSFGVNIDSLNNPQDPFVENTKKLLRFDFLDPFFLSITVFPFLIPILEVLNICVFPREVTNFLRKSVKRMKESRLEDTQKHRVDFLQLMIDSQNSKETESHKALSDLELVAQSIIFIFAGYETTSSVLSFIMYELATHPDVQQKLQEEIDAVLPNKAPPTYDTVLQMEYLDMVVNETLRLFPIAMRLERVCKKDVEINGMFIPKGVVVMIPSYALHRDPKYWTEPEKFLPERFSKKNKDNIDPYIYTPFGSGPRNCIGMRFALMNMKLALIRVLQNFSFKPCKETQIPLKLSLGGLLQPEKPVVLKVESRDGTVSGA

In the case of `CCc1ccccc1N(CC(=O)NCCc1ccc(OC)c(OC)c1)S(=O)(=O)c1ccc(C)cc1`, the inhibitory constant (Ki) in assay [1] is 13.5 nM. In assay [2], the Kb is 5.01 nM.
With `CCc1ccccc1N(CC(=O)NCc1ccc(Cl)cc1)S(=O)(=O)c1ccc(C)cc1`, the Ki was 794 nM in assay [3], 11.5 nM in assay [1] and 10 nM in [5]. Further, the Ratio pKi in the assay listed under Homo sapiens is 100. Moreover, the IC50 against Thromboxane A2 receptor was greater than 10000 nM; in assay [4], 4170 nM; against Cytochrome P450 1A2, 31600 nM; on Cytochrome P450 2C9 it was 6310 nM; against Cytochrome P450 2C19 it was 2000 nM; against Cytochrome P450 2D6 it was 100000 nM. Besides, at Cytochrome P450 3A4, inhibition was half-maximal at 251 nM (IC50).

For orientation: Ki means the dissociation constant of the complex between target and ligand, obtained from inhibition or displacement. A word on the IC50: it is the point on the concentration scale where inhibition reaches its midpoint.
